Measurements from ChEMBL document CHEMBL1144753, “Inhibitors of DNA polymerase beta: activity and mechanism” (Bioorg Med Chem, 2008).
Active and inactive are the calls of the source. The rule behind the calls is not given here.

Key:
A549 [1] = assay: Cytotoxicity against human A549 cells after 48 hrs by MTT assay; conditions: A549, 48 h
A549 [2] = assay: Effect on DNA polymerase beta expression in human A549 cells at 6 uM after 48 hrs by Western blot analysis; assay type: functional, cell-based
Procedure, shortened: (§1)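 A549 cells grown in Ham's F12K with 10% fetal calf serum, exposed 48 h to compound. Whole-cell extracts prepared by freeze/thaw lysis, cleared at 15,000 × g. Extracts resolved on 15% SDS-PAGE, transferred to PVDF and probed with anti-human pol β antibody. Anti-β-actin served as loading control. HRP anti-goat IgG detection, followed by densitometric quantification.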

[3] = target: DNA polymerase beta (Rattus norvegicus) (UniProt P06766); assay: Inhibition of lyase activity of DNA polymerase beta
[4] = target: DNA polymerase beta (Rattus norvegicus) (UniProt P06766); assay: Inhibition of polymerase activity of DNA polymerase beta
A549 [5] = assay: Inhibition of bleomycin-induced unscheduled DNA synthesis in human A549 cells at 25 uM; assay type: functional, cell-based
Procedure, shortened: (§2)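 A549 cells (~5×10^5) treated with 10 mM bleomycin for 30 min at 37 °C. DMSO, 10 mM hydroxyurea, 2 mM nicotinamide, 5 μCi [3H]thymidine and inhibitor then added, triplicate flasks per concentration. Incubated 3 h, stopped with ice-cold saline. Cells pelleted and treated with ice-cold 5% TCA for 30 min; incorporated radioactivity read by scintillation counting.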

A549 [6] = assay: Effect on DNA polymerase beta expression in human A549 cells at 25 uM after 48 hrs by Western blot analysis; assay type: functional, cell-based
Procedure, shortened: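 A549 cells grown at 37 °C, 5% CO2 in Kaighn's F12 with 10% fetal calf serum, exposed 48 h to inhibitor at 25 μM (final DMSO <0.05%). Whole-cell extracts made by freeze/thaw, then resolved on 15% SDS-PAGE and blotted to PVDF. Probed with anti-human pol β antibody, with anti-β-actin as loading control. HRP detection; bands scanned and quantified.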

A549 [7] = assay: Inhibition of bleomycin-induced unscheduled DNA synthesis in human A549 cells at 3 uM; assay type: functional, cell-based
Procedure, shortened: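 A549 cells (~5×10^5) treated with 10 mM bleomycin for 30 min at 37 °C. Then 10 mM hydroxyurea, 2 mM nicotinamide, 5 µCi [3H]thymidine and inhibitor added, incubated 3 h. Stopped with ice-cold saline. Cells collected and TCA-precipitated on ice 30 min for scintillation counting of incorporated label. Run in triplicate.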

A549 [8] = assay: Effect on DNA polymerase beta expression in human A549 cells at 3 uM after 48 hrs by Western blot analysis; assay type: functional, cell-based
Procedure, shortened: as §1

A549 [9] = assay: Inhibition of bleomycin-induced unscheduled DNA synthesis in human A549 cells at 6 uM; assay type: functional, cell-based
Procedure, shortened: as §2

Compound	IC50 (A549 [1]) [µM]	Activity (A549 [2])	IC50 [3] [µM]	IC50 [4] [µM]	Activity (A549 [5])	Activity (A549 [6])	Activity (A549 [7])	Activity (A549 [8])	Activity (A549 [9])
CC[C@H](/C=C/[C@@H](C)[C@H]1CC[C@H]2[C@@H]3CC=C4C[C@@H](O)CC[C@]4(C)[C@H]3CC[C@]12C)C(C)C [STIGMASTEROL]	98.2	inactive	60.3	> 250	–	–	–	–	–
CC1(C)CC[C@]2(C(=O)O)CC[C@]3(C)C(=CC[C@@H]4[C@@]5(C)CC[C@H](O)C(C)(C)[C@@H]5CC[C@]43C)[C@@H]2C1 [OLEANOLIC_ACID]	> 100	–	26.3	25	Active	inactive	–	–	–
C=C(C)[C@@H]1CC[C@]2(C(=O)O)CC[C@]3(C)[C@H](CC[C@@H]4[C@@]5(C)CC[C@H](O)C(C)(C)[C@@H]5CC[C@]43C)[C@@H]12 [BETULINIC ACID]	6.65	–	–	–	–	–	Active	inactive	–
O=c1ccc2ccc(Oc3cc4ccc(O)cc4oc3=O)cc2o1 [EDGEWORIN]	80.2	inactive	–	–	–	–	–	–	Active
